Data on 24 compounds can be found in ChEMBL document CHEMBL1156809, “Synthesis and anticonvulsant activities of (R)-N-(4'-substituted)benzyl 2-acetamido-3-methoxypropionamides” (J Med Chem, 2010).

For data set [1], the system named is Mus musculus. The data set is described as follows: Anticonvulsant activity against subcutaneous metrazole-induced seizures in albino CF1 mouse at 300 mg/kg, ip after 4 hrs. It is filed as functional, organism-based. Details: dose 300 mg/kg. The method, boiled down:
(§1)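 Subcutaneous Metrazol seizure test under the NINDS ASP, using ip dosing to mice, typically at 300 mg/kg. Protection was assessed at 0.5 and 4 h.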

Data set [2] relates to Mus musculus. The data set is described as follows: Anticonvulsant activity against subcutaneous metrazole-induced seizures in albino CF1 mouse at 300 mg/kg, ip after 0.5 hrs. It is filed as functional, organism-based. Details: dose 300 mg/kg. In outline:
as §1

For data set [3], the system named is Mus musculus. The data set is described as follows: Anticonvulsant activity in ip dosed albino CF1 mouse seizure model assessed as protection against hind limb extension by MES test. Type of data set: functional. Particulars: albino CF1, Hindlimb. In outline: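 Maximal electroshock seizure test run by the NINDS ASP (Stables and Kupferberg procedures). Compounds were given intraperitoneally to mice, and the ED50 for seizure protection is reported in mg/kg.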

Data set [4] deals with Rattus norvegicus. The data set is described as follows: Anticonvulsant activity against subcutaneous metrazole-induced seizures in albino Sprague-Dawley rat at 300 mg/kg, ip after 0.5 hrs. Details: dose 300 mg/kg. Type of data set: functional, organism-based.
Data set [5] is described as follows: Neurological toxicity in ip dosed albino CF1 mouse assessed as neurological impairment by rotarod test. Conditions: in vivo. Type of data set: organism-based. The method, boiled down:
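Neurological impairment was measured with the rotorod test in mice dosed intraperitoneally. The median dose (TD50, mg/kg) was determined only for compounds with significant MES activity.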
For orientation: The rotarod test checks motor coordination on a turning rod.

For data set [6], the system named is Rattus norvegicus. The data set is described as follows: Anticonvulsant activity against subcutaneous metrazole-induced seizures in albino Sprague-Dawley rat at 300 mg/kg, ip after 4 hrs. Type of data set: functional, organism-based. Details: dose 300 mg/kg.
Data set [7] concerns Rattus norvegicus. The data set is described as follows: Anticonvulsant activity in po dosed albino Sprague-Dawley rat seizure model assessed as protection against hind limb extension by MES test. It is filed as functional. Particulars: Hindlimb. In outline:
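MES seizure protection was tested in Sprague Dawley rats dosed orally, through the NINDS ASP. The ED50 is expressed in mg/kg.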

Data set [8] in a line: Behavioral toxicity in po dosed albino Sprague-Dawley rat. Conditions: in vivo. It is filed as organism-based. The method, boiled down: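 Behavioral toxicity was recorded as observed effects in rats after oral administration, within the NINDS ASP screen.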

The ED50 is the dose at which the effect has come halfway, by size or by number of responders. In general, TD50 refers to the 50% point of the dose-response relation for the toxic effect studied.

SMILES strings stand for the structures. The source made the active and inactive calls. The calls are words filed in the database; no cut-off is given here.

In the case of `COC[C@@H](NC(C)=O)C(=O)NCc1ccc(C#C[Si](C)(C)C)cc1`, the outcome in the data set with Mus musculus [1], with Mus musculus [2], in the data set on Rattus norvegicus [4] and in the data set with Rattus norvegicus [6] was inactive. Further, in the data set on Mus musculus [3], the ED50 was more than 3 mg/kg. In addition, in data set [5], the TD50 is 3 mg/kg.

On to `CCc1ccc(CNC(=O)[C@H](COC)NC(C)=O)cc1`, for which the outcome with Mus musculus [1], in the data set on Mus musculus [2], with Rattus norvegicus [4] and with Rattus norvegicus [6] was inactive. The ED50 in the data set on Mus musculus [3] is 100 mg/kg; in the data set with Rattus norvegicus [7], more than 30 mg/kg. The TD50 in data set [5] is 100 mg/kg; in data set [8] it was more than 30 mg/kg.

In the case of `COC[C@@H](NC(C)=O)C(=O)NCc1ccc(CCCO)cc1`, the outcome with Mus musculus [1], in the data set on Mus musculus [2], with Rattus norvegicus [4] and in the data set with Rattus norvegicus [6] was inactive. Besides, in the data set with Mus musculus [3], the ED50 is more than 300 mg/kg. Further, the TD50 in data set [5] is more than 300 mg/kg.

In the case of `CCC1(c2ccccc2)C(=O)NC(=O)NC1=O`, the outcome in the data set with Mus musculus [1], in the data set on Mus musculus [2], in the data set on Rattus norvegicus [4] and in the data set with Rattus norvegicus [6] was inactive.

Regarding `COC[C@H](NC(C)=O)C(=O)NCc1ccc(N=[N+]=[N-])cc1`, the outcome with Mus musculus [1], in the data set with Mus musculus [2], in the data set with Rattus norvegicus [4] and in the data set on Rattus norvegicus [6] was inactive. Moreover, in the data set with Mus musculus [3], the 50% effective dose (ED50) is 100 mg/kg. Also, the results for the TD50 in data set [5] and in data set [8] were more than 300 mg/kg and more than 30 mg/kg, respectively.

Turning to `COC[C@@H](NC(C)=O)C(=O)NCc1ccc(C(=O)OC)cc1`, the outcome with Mus musculus [1], in the data set with Mus musculus [2], in the data set on Rattus norvegicus [4] and with Rattus norvegicus [6] was inactive. In addition, the ED50 with Mus musculus [3] is 100 mg/kg. In addition, the TD50 in data set [5] is more than 300 mg/kg.

As to `COC[C@@H](NC(C)=O)C(=O)NCc1ccc(C#CC(C)(C)C)cc1`, the result in the data set on Mus musculus [1], in the data set with Mus musculus [2], with Rattus norvegicus [4] and with Rattus norvegicus [6] was inactive. Also, the ED50 in the data set on Mus musculus [3] is more than 300 mg/kg. For the same compound, in data set [5], the TD50 is 30 mg/kg.

Regarding `C=Cc1ccc(CNC(=O)[C@H](COC)NC(C)=O)cc1`, the outcome with Mus musculus [1], with Mus musculus [2], in the data set with Rattus norvegicus [4] and in the data set with Rattus norvegicus [6] was inactive. In the data set with Mus musculus [3], the ED50 worked out at 100 mg/kg. Moreover, the TD50 in data set [5] is more than 300 mg/kg.

As for `COC[C@H](NC(C)=O)C(=O)NCc1ccccc1`, the outcome with Mus musculus [1], in the data set with Mus musculus [2], in the data set on Rattus norvegicus [4] and with Rattus norvegicus [6] was inactive. For the same compound, the values for the TD50 in data set [5] and in data set [8] were more than 300 mg/kg and more than 30 mg/kg, respectively.

With `COC[C@@H](NC(C)=O)C(=O)NCc1ccc(CN)cc1.Cl`, the result in the data set on Mus musculus [1], in the data set on Mus musculus [2], in the data set with Rattus norvegicus [4] and in the data set on Rattus norvegicus [6] was inactive. For the same compound, the 50% effective dose (ED50) in the data set on Mus musculus [3] is more than 300 mg/kg. Further, the TD50 in data set [5] was more than 300 mg/kg.

For the compound `COC[C@@H](NC(C)=O)C(=O)NCc1ccc(Cl)cc1Cl`, in the data set on Mus musculus [3], the ED50 was 30 mg/kg.

Regarding `COC[C@H](NC(C)=O)C(=O)NCc1ccc(C=O)cc1`, the result with Mus musculus [1], with Mus musculus [2], with Rattus norvegicus [4] and in the data set on Rattus norvegicus [6] was inactive. Also, the 50% effective dose (ED50) in the data set on Mus musculus [3] was more than 300 mg/kg. For the same compound, the TD50 in data set [5] was more than 300 mg/kg.

In the case of `COC[C@@H](NC(C)=O)C(=O)NCc1ccc(N)cc1`, the result in the data set with Mus musculus [1], in the data set with Mus musculus [2], with Rattus norvegicus [4] and with Rattus norvegicus [6] was inactive. In addition, the 50% effective dose (ED50) in the data set on Mus musculus [3] was more than 300 mg/kg. Moreover, the TD50 in data set [5] is more than 300 mg/kg.

`COC[C@H](NC(C)=O)C(=O)NCc1ccc(C#N)cc1`: the result with Mus musculus [1], with Mus musculus [2], in the data set with Rattus norvegicus [4] and in the data set with Rattus norvegicus [6] was inactive. The ED50 in the data set with Mus musculus [3] was 100 mg/kg; in the data set with Rattus norvegicus [7], more than 30 mg/kg. Also, the TD50 in data set [5] was more than 300 mg/kg; in data set [8], more than 30 mg/kg.

For `COC[C@H](NC(C)=O)C(=O)NCc1ccc(C#C[Si](C)(C)C)cc1`, the outcome with Mus musculus [1], in the data set on Mus musculus [2], in the data set with Rattus norvegicus [4] and with Rattus norvegicus [6] was inactive. For the same compound, the 50% effective dose (ED50) is 30 mg/kg in the data set on Mus musculus [3] and more than 30 mg/kg in the data set on Rattus norvegicus [7]. The TD50 was 100 mg/kg in data set [5] and more than 30 mg/kg in data set [8].

Turning to `CC#Cc1ccc(CNC(=O)[C@@H](COC)NC(C)=O)cc1`, the result with Mus musculus [1], in the data set with Mus musculus [2], in the data set with Rattus norvegicus [4] and with Rattus norvegicus [6] was inactive. Besides, the ED50 in the data set on Mus musculus [3] came to 10 mg/kg. In addition, in data set [5], the TD50 was 30 mg/kg.

`COC[C@@H](NC(C)=O)C(=O)NCc1cccc(OC(F)(F)F)c1`: the result in the data set on Mus musculus [1], with Mus musculus [2], with Rattus norvegicus [4] and in the data set with Rattus norvegicus [6] was inactive. Besides, the 50% effective dose (ED50) with Mus musculus [3] was 10 mg/kg. The TD50 in data set [5] worked out at 30 mg/kg.

In the case of `COC[C@@H](NC(C)=O)C(=O)NCc1ccc(N=C=S)cc1`, the ED50 in the data set on Mus musculus [3] amounted to 24 mg/kg.

With `COC[C@@H](NC(C)=O)C(=O)NCc1ccc(S(N)(=O)=O)cc1`, the outcome with Mus musculus [1], in the data set on Mus musculus [2], in the data set on Rattus norvegicus [4] and in the data set with Rattus norvegicus [6] was inactive. The ED50 in the data set with Mus musculus [3] is more than 300 mg/kg. The TD50 in data set [5] is more than 300 mg/kg.

With `COC[C@@H](NC(C)=O)C(=O)NCc1ccc(CNC(=O)OC(C)(C)C)cc1`, the result in the data set with Mus musculus [1], in the data set with Mus musculus [2], in the data set with Rattus norvegicus [4] and in the data set on Rattus norvegicus [6] was inactive. For the same compound, the median effective dose (ED50) in the data set with Mus musculus [3] was more than 300 mg/kg. Further, the TD50 in data set [5] is more than 300 mg/kg.

Turning to `COC[C@@H](NC(C)=O)C(=O)NCc1ccc(C=O)cc1`, the result with Mus musculus [1], with Mus musculus [2], in the data set on Rattus norvegicus [4] and in the data set on Rattus norvegicus [6] was inactive. Also, the ED50 in the data set with Mus musculus [3] was more than 300 mg/kg. In data set [5], the TD50 is more than 300 mg/kg.

As for `COC[C@@H](NC(C)=O)C(=O)NCc1ccc([N+](=O)[O-])cc1`, in the data set on Mus musculus [3], the ED50 stood at 100 mg/kg.

With `COC[C@@H](NC(C)=O)C(=O)NCc1ccc(C(=O)O)cc1`, the outcome with Mus musculus [1], with Mus musculus [2], with Rattus norvegicus [4] and in the data set with Rattus norvegicus [6] was inactive. In addition, in the data set on Mus musculus [3], the ED50 is more than 300 mg/kg. Further, the TD50 in data set [5] is more than 300 mg/kg.

On to `C#Cc1ccc(CNC(=O)[C@H](COC)NC(C)=O)cc1`, for which the result in the data set on Mus musculus [1], in the data set with Mus musculus [2], in the data set with Rattus norvegicus [4] and in the data set with Rattus norvegicus [6] was inactive. For the same compound, the ED50 in the data set on Mus musculus [3] is more than 300 mg/kg. Also, the TD50 in data set [5] is more than 300 mg/kg.
